Bioassay records (PubChem)
Sampled rows, rich in hits. Any-hit rate of the full collection: about 2.9%.
Cneo AK release – Cryptococcus neoformans cell lysis inducers, primary screen, AK release luminescence, single concentration; actives 0.2% (n = 360,000); C. neoformans lysis, adenylate kinase release luminescence, 4 h; normalised: neutral wells 0, clomiphene wells 100; lysis activity, % at 15 µM;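 active = mean lysis activity across replicates of at least 80%, whatever share of replicates individually reach that level; inactive = mean lysis activity below 80%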
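Signal: Adenylate kinase release luminescence | Assay system: Log-phase Cryptococcus neoformans yeast cells | Input: Cells at 5 × 10^6 per mL | Buffer or medium: Fresh YPD growth medium | Compound: Single dose | Schedule: Static 4 h at 37 °C with compound, 1 h detection | Controls: Clomiphene | Read-out: Luminescence rise reflecting yeast cell lysis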
CDK5 inh – inhibitors of human CDK5/p35 kinase, primary screen, biochemical, single concentration | Recombinant CDK5/p35, ADP-Glo luminescence, 60 min | inhibition, % at 10 µM | actives 0.01% (n = 330,000) | AID 488839, 2010;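 active = highest replicate inhibition of at least 50% and at least 75% of replicates reaching 50%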
Target sequence (Q00535 whole entry, looked up): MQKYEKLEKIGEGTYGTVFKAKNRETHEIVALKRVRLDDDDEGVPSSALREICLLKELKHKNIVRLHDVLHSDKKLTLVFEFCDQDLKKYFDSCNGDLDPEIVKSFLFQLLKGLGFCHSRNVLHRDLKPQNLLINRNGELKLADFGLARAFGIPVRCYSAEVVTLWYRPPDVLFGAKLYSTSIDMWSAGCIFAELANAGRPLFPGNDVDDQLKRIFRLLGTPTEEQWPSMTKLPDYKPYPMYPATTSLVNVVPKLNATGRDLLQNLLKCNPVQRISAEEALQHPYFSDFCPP
Target sequence (Q15078 whole entry, looked up): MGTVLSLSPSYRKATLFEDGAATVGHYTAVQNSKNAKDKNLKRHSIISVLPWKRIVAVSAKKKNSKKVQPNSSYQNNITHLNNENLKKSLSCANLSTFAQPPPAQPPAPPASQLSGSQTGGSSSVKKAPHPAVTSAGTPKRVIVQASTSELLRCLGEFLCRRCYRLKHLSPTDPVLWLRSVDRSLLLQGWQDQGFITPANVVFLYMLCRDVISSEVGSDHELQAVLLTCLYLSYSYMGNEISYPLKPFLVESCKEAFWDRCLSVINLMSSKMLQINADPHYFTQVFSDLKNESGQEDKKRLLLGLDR
Env fusion inh – inhibitors of HIV-1 Env-driven cell-cell fusion, primary screen, HeLa-JRFL effector, CEM21 target cells, luciferase. actives 1.1% (n = 360,000). inhibition, % at 12.3 µM. AID 651610, 2012;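 active = mean replicate inhibition score of at least 50 and every replicate individually at or above 50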
PAX8 inh HTS – inhibitors of PAX8-driven TPO luciferase reporter, primary screen, RMG-I cells, single concentration; SteadyGlo, 24 h; inhibition, % at 12.6 µM; actives 1.2% (n = 360,000);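 active = mean replicate inhibition at least 60% with every replicate also reaching 60%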;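 note: luciferase light reporting Pax8 driven TPO promoter activity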
INS-1E GSIS act – GLuc luminescence reporter in INS-1E cells, primary screen for activators of glucose-dependent secretion of insulin; INS-1E GLuc reporter insulin secretion, 2-3 h; activation, % at 16.6 µM; actives 0.61% (n = 370,000);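 active = lowest replicate activation of at least 40%, so every replicate reaches that level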
dFosB act – activators of delta FosB homodimer, primary screen, biochemical, fluorescence polarization, TAMRA-CDK5 oligo, single point; Protein FosB (Mus musculus), P13346; purified delta FosB; percent of positive-control signal above neutral wells; activation, % at 25 µM; actives 0.99% (n = 340,000); AID 493131, 2011;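 active = mean activation above about 17%, with every replicate also reaching it, limit read from the data, passing the limit was not always enough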
Hits are given with their value; 0 = inactive; - = no result shown; [ ] = another dose, or the depositor's remark.

SMILES	Cneo AK release	CDK5 inh	Env fusion inh	PAX8 inh HTS	INS-1E GSIS act	dFosB act
Fc1ccc2c(-c3cccc(C(F)(F)F)c3)c(-c3ccccc3)ncc2c1	0	0	69	0	0	0
COc1ccccc1C#Cc1ccc2c(c1)O[C@H](CN(C)Cc1ccncc1)[C@@H](C)CN([C@@H](C)CO)S2(=O)=O	0	-	47.7[16.7 µM]	93.4	0	-
COc1ccc(C(=O)c2sc(Nc3ccccc3)nc2N)cc1OC	0	0	0	0	43	0
CCN1CCn2c3c(c4cc(C)ccc42)CCCC31 (stereo not given)	0	0	-	-	-	0
O=C(Nc1ncc([N+](=O)[O-])s1)c1ccc2c(c1)OCO2	0	0	0	75	0	0
COc1cc2cc(-c3ccc(OC)c(OC)c3C)nc(N)c2cc1OC	0	-	0	71.0	0	-
COc1ccc(NC(=O)CCNC(=O)c2ccco2)cc1S(=O)(=O)N(C)C	0	0	0	0	0	0
CC1CCN(C(=O)CSc2ccc(-c3ccc4c(c3)OCCO4)nn2)CC1	0	0	0	0	0	0
CO[C@@H]1CN(C)C(=O)c2ccc(NC(=O)NC(C)C)cc2OC[C@H](C)N(C(=O)CN(C)C)C[C@H]1C	0	-	0	0	0	-
CCN1CCN(c2nc(-c3ccccc3)c3ccccc3n2)CC1	0	0	0	0	0	0
Cc1ccc(NC(=O)Cn2ncc3c([nH]c4ccccc43)c2=O)cc1Cl	0	0	0	0	0	55
COc1ccc(-c2ccc(SCC(=O)NC3CCCCC3)nn2)cc1OC	0	0	0	0	104.7	0
Cc1ccc(S(=O)(=O)C=CS(=O)(=O)c2ccc(C)cc2)cc1	0	-	0	0	87.4	-
c1ccc(CN2CCN(c3ncnc4c3[nH]c3ccccc34)CC2)cc1	0	0	-	-	-	0
CCCCCN=C(N)N/N=C/c1c[nH]c2ccc(OC)cc12	0	0	0	107	-	18
COc1ccc2cc3cc(C(=O)NCCCN4CCOCC4)oc3nc2c1	0	0	0	-	-	0
CCN(CC)CCN(C(=O)c1ccc2ccccc2c1)c1nc2cc3c(cc2s1)OCO3	0	0	0	0	0	53
Cc1cccc(OCCCC(=O)Nc2ccc(Cl)c(S(=O)(=O)N3CCOCC3)c2)c1	0	0	62	0	0	0
O=C1C=CCCN1C(=O)/C=C/c1cccc(Br)c1	0	-	0	0	-	-
CCCSc1nc(C)c2cc(C)cc(C)c2n1	-	0	0	0	0	0
CCCCCc1ccc(OCCCC[n+]2ccccc2)c(CCCCC)c1	-	0	-	-	-	0
O=C(NCC[C@@H]1CC[C@@H](NS(=O)(=O)c2ccccc2F)[C@@H](CO)O1)c1ccc(F)cc1	0	-	60.9[16.7 µM]	0	0	-
O=c1c(C(c2ccccc2)c2c(O)sc3ccccc3c2=O)c(O)sc2ccccc12	0	0	0	-	56	0
O=C(c1cc([N+](=O)[O-])ccc1Cl)N1CCN(c2ccc([N+](=O)[O-])cc2)CC1	-	0	-	70	0	0
CO[C@H]1CN(C)C(=O)c2cc(NC(=O)c3nc4ccccc4s3)ccc2OC[C@H](C)N(Cc2cccnc2)C[C@H]1C	0	-	-	88	0	-
SMILES	Cneo AK release	CDK5 inh	Env fusion inh	PAX8 inh HTS	INS-1E GSIS act	dFosB act
Cc1cccc(NC(=O)C2CCCN2C(=O)OCC(C)C)c1 (stereo not given)	0	0	0	0	-	0
CCOc1ccc(CCNC(=O)COC(=O)c2sccc2C)cc1OCC	-	0	0	0	0	0
COc1ccc(OC)c(-c2csc(NC(=O)CSc3nnnn3C)n2)c1	-	0	0	0	0	33
C[C@@H]1CN([C@H](C)CO)C(=O)Cc2cc(N(C)C)ccc2O[C@H]1CN(C)C(=O)Nc1ccccc1	0	-	0	0	0	-
CC(C)CC(=O)Nc1nnc(SCC(=O)NC2CCCCC2)s1	0	0	0	0	0	0
COC(=O)CN1C(=S)N(C)C(=O)C1CC(=O)Nc1ccccc1 (stereo not given)	0	0	-	115	0	0
O=C(CNS(=O)(=O)c1c(Cl)cccc1Cl)OCC(=O)c1ccc[nH]1	0	0	0	75	0	0
COCCNC(=O)C[C@H]1C[C@@H]2c3cc(NS(=O)(=O)c4ccccc4)ccc3O[C@@H]2[C@H](CO)O1	0	-	0	0	0	-
CCN(CC)S(=O)(=O)c1ccc(N2CCOCC2)c(NC(=S)NC(=O)c2ccco2)c1	0	0	0	0	0	0
O=C(CN1CCOCC1)N1CC[C@@H]2[C@H]1c1cc(-c3ccccc3F)ccc1N[C@@H]2CO	0	-	-	0	0	-
COc1ccc(S(=O)(=O)Nc2ccc3c(c2)C(=O)N([C@H](C)CO)C[C@@H](C)[C@H](CN(C)Cc2ccc(C(F)(F)F)cc2)OCCCC[C@@H](C)O3)cc1	0	-	64[16.7 µM]	0	0	-
COc1ccc(CNC(=O)CSc2nnc3c(n2)[nH]c2ccc(F)cc23)cc1	0	0	0	0	0	0
N#CC(Cc1ccccc1OC(F)F)c1nc2ccccc2[nH]1 (stereo not given)	-	0	-	76	0	0
CCNC(=O)C[C@@H]1CC[C@H]2[C@@H](COC[C@@H](O)CN2S(=O)(=O)c2ccccc2F)O1	95	-	-	0	0	-
O=C1CN(Cc2ccccc2)C[C@H]2[C@@H](c3ccc(-c4ccccc4)cc3)[C@@H](CO)N12	-	-	-	0	0	-
COc1ccccc1C(=O)NCCC(=O)NC1CCCC(C)C1C (stereo not given)	0	0	58	0	0	0
CC[C@@H](C)[C@H](CN[C@H](CNC)C(C)C)NC[C@@H](C)c1ccc(CC(C)C)cc1	0	0	0	0	0	0
COc1ccc2sc(N(CCCN(C)C)C(=O)c3ccc(S(=O)(=O)N4CCCC4)cc3)nc2c1	0	0	0	0	0	0
COc1ccc2c3c(n(C)c2c1)[C@H](CO)N(C(C)=O)CC31CCN(Cc2ccccc2OC)CC1	-	-	-	-	0	-
